Reference: ChEMBL document CHEMBL2169781, “Discovery and biological evaluation of a novel class of dual microsomal prostaglandin E2 synthase-1/5-lipoxygenase inhibitors based on 2-[(4,6-diphenethoxypyrimidin-2-yl)thio]hexanoic acid” (J Med Chem, 2011)
pIC50: −log10 of the molar value.

Legend:
[1] = target: T1, Polyunsaturated fatty acid 5-lipoxygenase (Homo sapiens, UniProt P09917); assay: Inhibition of 5-lipoxygenase-mediated 5(S)-H(p)ETE formation in A23187-stimulated human PMNL incubated 10 mins prior to A23187 challenge
T1 sequence (P09917 whole entry): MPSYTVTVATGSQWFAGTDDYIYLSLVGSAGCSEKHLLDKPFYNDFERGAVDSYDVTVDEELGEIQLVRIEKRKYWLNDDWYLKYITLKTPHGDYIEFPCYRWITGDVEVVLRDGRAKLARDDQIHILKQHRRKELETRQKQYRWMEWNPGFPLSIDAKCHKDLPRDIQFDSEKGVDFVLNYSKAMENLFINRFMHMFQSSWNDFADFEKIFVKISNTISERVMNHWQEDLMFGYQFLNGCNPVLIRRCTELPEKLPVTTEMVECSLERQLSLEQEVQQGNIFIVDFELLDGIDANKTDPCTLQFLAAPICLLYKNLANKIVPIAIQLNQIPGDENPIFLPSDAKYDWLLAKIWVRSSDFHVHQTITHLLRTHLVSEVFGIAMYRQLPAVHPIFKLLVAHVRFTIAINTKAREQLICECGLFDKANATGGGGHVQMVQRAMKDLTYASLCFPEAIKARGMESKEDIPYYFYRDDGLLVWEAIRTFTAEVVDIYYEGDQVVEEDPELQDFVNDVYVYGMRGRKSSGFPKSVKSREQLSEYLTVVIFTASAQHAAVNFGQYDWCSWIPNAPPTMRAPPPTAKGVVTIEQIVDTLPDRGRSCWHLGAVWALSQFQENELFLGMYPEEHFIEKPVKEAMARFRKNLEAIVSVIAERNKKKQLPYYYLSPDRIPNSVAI

Prostaglandin E synthase = target: T2, Prostaglandin E synthase (Homo sapiens, UniProt O14684); assay: Inhibition of mPGES-1 in human IL-1beta-stimulated A549 cell microsomes assessed as reduction of PGE2 formation from PGH2 after 15 mins by RP-HPLC analysis; parameters: species or system Microsome
T2 sequence (O14684 whole entry): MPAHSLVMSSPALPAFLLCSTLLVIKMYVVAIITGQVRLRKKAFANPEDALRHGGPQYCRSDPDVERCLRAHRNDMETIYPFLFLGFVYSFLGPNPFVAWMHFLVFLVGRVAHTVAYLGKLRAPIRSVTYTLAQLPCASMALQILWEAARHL
In short: (§1)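 A549 cells in DMEM with 2% FCS for 16 h, induced with IL-1β (1 ng/mL) for 72 h, homogenized. Microsomal pellet (174 000 × g) diluted in 0.1 M potassium phosphate pH 7.4 with 2.5 mM glutathione, given compound or DMSO for 15 min. PGH₂ added (20 μM final), 1 min at 4 °C, stopped with FeCl₂/citric acid. PGE₂ by SPE and RP-HPLC (UV 195 nm), 11β-PGE₂ internal standard. Tested up to 10 μM; IC₅₀ reported only above 50% inhibition at 10 μM.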

[2] = target: T3, Prostaglandin E synthase (Homo sapiens) (UniProt O14684); assay: Inhibition of mPGES-1 in human IL-1beta-stimulated A549 cell microsomes assessed as residual activity by measuring reduction of PGE2 formation from PGH2 at 10 uM after 15 mins by RP-HPLC analysis; conditions: Microsome
T3 sequence (whole entry): T2 sequence (O14684 whole entry)
In short: as §1

[3] = target: T1, Polyunsaturated fatty acid 5-lipoxygenase; assay: Inhibition of human recombinant 5-lipoxygenase-mediated product formation from arachidonic acid after 5 to 10 mins by HPLC analysis
In short: (§2)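 Human 5-LO expressed in E. coli BL21 (pT3-5LO) at 37 °C, purified and used at once. Enzyme (0.5 μg/mL in PBS/EDTA with 1 mM ATP) preincubated with compound 5–10 min at 4 °C, prewarmed 30 s at 37 °C, started with 2 mM CaCl₂ + 20 μM AA (±1 μM 13(S)-HpODE), 10 min at 37 °C, stopped with cold methanol, products by HPLC.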

[4] = target: Prostaglandin G/H synthase 2 (Homo sapiens) (UniProt P35354); assay: Inhibition of human recombinant COX-2 mediated formation of 12-HHT from arachidonic acid assessed as remaining activity at 10 uM after 5 mins by HPLC analysis
[5] = target: T4, Polyunsaturated fatty acid 5-lipoxygenase (Homo sapiens) (UniProt P09917); assay: Inhibition of human recombinant 5-lipoxygenase-mediated product formation from arachidonic acid assessed as remaining activity at 10 uM after 5 to 10 mins by HPLC analysis
T4 sequence (whole entry): T1 sequence (P09917 whole entry)
In short: as §2

[6] = target: Prostaglandin G/H synthase 1 (Ovis aries) (UniProt P05979); assay: Inhibition of ovine COX-1 mediated formation of 12-HHT from arachidonic acid assessed as remaining activity at 10 uM after 5 mins by HPLC analysis
[7] = Cytotoxicity in human polymorphonuclear leukocytes assessed as cell viability at 10 uM after 30 mins by MTT assay

Row | Structure (SMILES) | pIC50 [1] | pIC50 (Prostaglandin E synthase) | Activity [2] [%] | pIC50 [3] | Activity [4] [%] | Activity [5] [%] | Activity [6] [%] | Activity [7]
1 | CCCCC(Sc1nc(OCCC(C)C)cc(OCCC(C)C)n1)C(=O)O (centres undefined) | 5.92 | < 5.00 | 54.5 | 5.17 |  |  |  | 
2 | CCCC/C(=C\c1cc(OCCc2ccccc2)cc(OCCc2ccccc2)c1)C(=O)O | 6.15 | 5.55 |  | < 5.00 | 81.4 | 62.7 | 81.4 | Non-toxic
3 | CCCCC(Sc1nc(OCCc2ccc([N+](=O)[O-])cc2)cc(OCCc2ccc([N+](=O)[O-])cc2)n1)C(=O)O (centres undefined) | 6.30 | 5.43 |  | 5.55 |  |  |  | 
4 | CCCCC(Sc1nc(OCCc2ccsc2)cc(OCCc2ccsc2)n1)C(=O)O (centres undefined) | 6.22 | 5.19 |  | 5.03 |  |  |  | 
5 | CCCCC(Sc1nc(OCCCCc2ccccc2)cc(OCCCCc2ccccc2)n1)C(=O)O (centres undefined) | 6.15 | 6.05 |  | 5.66 |  |  |  | 
6 | CCCCC(Sc1nc(OCCc2ccc(C#N)cc2)cc(OCCc2ccc(C#N)cc2)n1)C(=O)O (centres undefined) | 6.15 | 5.23 |  | 5.18 |  |  |  | 
7 | CCCCC(Sc1nc(OCCC2CCCCCC2)cc(OCCC2CCCCCC2)n1)C(=O)O (centres undefined) | 5.62 | < 5.00 | 62.4 | < 5.00 |  | 53.8 |  | 
8 | CCCCC(Sc1nc(OCCc2ccccc2)cc(OCCc2ccccc2)n1)C(=O)O (centres undefined) | 6.22 | 5.92 |  | 5.33 |  |  |  | 
9 | CCCCC(Sc1nc(OCCC2CCCCC2)cc(OCCC2CCCCC2)n1)C(=O)O (centres undefined) | 6.10 | 5.62 |  | 5.05 |  |  |  | 
10 | CCCCC(Sc1nc(OCCC2CCCC2)cc(OCCC2CCCC2)n1)C(=O)O (centres undefined) | 5.40 | < 5.00 | 90 | 5.17 |  |  |  | 
11 | CCCCC(Cc1cccc(OCCc2ccccc2)c1OCCc1ccccc1)C(=O)O (centres undefined) | 5.68 | 5.41 |  | 5.31 | 89.6 |  | 66.1 | Non-toxic
12 | CCCCC(Sc1nc(OCCc2ccc(C)cc2)cc(OCCc2ccc(C)cc2)n1)C(=O)O (centres undefined) | 6.30 | 6.05 |  | 5.51 |  |  |  | 
13 | CCCCC(Cc1ccc(OCCc2ccccc2)c(OCCc2ccccc2)c1)C(=O)O (centres undefined) | 5.22 | 5.57 |  | < 5.00 | 86.4 | 54 | 95.8 | Non-toxic
14 | CCCCC(Cc1cc(OCCc2ccccc2)cc(OCCc2ccccc2)c1)C(=O)O (centres undefined) | 5.33 | 5.62 |  | < 5.00 | 78.4 | 80.3 | 78.7 | Non-toxic
15 | CCCC/C(=C\c1cc(OCCC2CCCCC2)ccc1OCCC1CCCCC1)C(=O)O | 6.10 | 5.47 |  | < 5.00 | 123 | 73 | 76.4 | Non-toxic
16 | CCCC/C(=C\c1cc(OCc2ccc(C(F)(F)F)cc2)ccc1OCc1ccc(C(F)(F)F)cc1)C(=O)O | 6.70 | < 5.00 | 55.1 | 5.36 | 102 |  | 82.6 | Non-toxic
17 | CCCCC(Sc1nc(OCCCc2ccccc2)cc(OCCCc2ccccc2)n1)C(=O)O (centres undefined) | 6.05 | 5.66 |  | 5.57 |  |  |  | 
18 | O=C(O)CSc1nc(OCCc2ccccc2)cc(OCCc2ccccc2)n1 | 5.12 | < 5.00 |  | < 5.00 |  | 57 |  | 
19 | CCCCC(Sc1cc(OCCc2ccccc2)cc(OCCc2ccccc2)c1)C(=O)O (centres undefined) | 6.10 | 5.34 |  | 5.14 | 110 |  | 71.3 | Non-toxic
20 | CCCCC(Sc1nc(OCCC2CC2)cc(OCCC2CC2)n1)C(=O)O (centres undefined) | 5.92 | 5.02 |  | 5.03 |  |  |  | 
21 | CCCCC(Sc1nc(OCCc2ccc(C(F)(F)F)cc2)cc(OCCc2ccc(C(F)(F)F)cc2)n1)C(=O)O (centres undefined) | 6.30 | 5.72 |  | 5.66 |  |  |  | 
